Screens deposited in PubChem by Broad Institute.
Vif inh: HIV Vif inhibition | HEK293T cells, Vif self-association by quenched fluorescence, imaging, 24 h | inhibition, % at 7.49 µM | 340,000 tested, 0.35% active | AID 602346; in the data active means inhibition above about 50%, passing the limit was not always enough
SR-BI HDL uptake: mouse SR-BI HDL lipid transfer inhibition; ldlA[mSR-BI] CHO cells, DiI-HDL uptake fluorescence, 3 h; inhibition, % at 12.5 µM; 320,000 tested, 0.96% active; AID 488896;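 active means mean replicate inhibition of at least 70% and a set share of replicates each scoring 70 or more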;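 further: 0% = median of neutral control wells and 100% = median of positive control wells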
Target sequence (Q61009 whole entry, looked up): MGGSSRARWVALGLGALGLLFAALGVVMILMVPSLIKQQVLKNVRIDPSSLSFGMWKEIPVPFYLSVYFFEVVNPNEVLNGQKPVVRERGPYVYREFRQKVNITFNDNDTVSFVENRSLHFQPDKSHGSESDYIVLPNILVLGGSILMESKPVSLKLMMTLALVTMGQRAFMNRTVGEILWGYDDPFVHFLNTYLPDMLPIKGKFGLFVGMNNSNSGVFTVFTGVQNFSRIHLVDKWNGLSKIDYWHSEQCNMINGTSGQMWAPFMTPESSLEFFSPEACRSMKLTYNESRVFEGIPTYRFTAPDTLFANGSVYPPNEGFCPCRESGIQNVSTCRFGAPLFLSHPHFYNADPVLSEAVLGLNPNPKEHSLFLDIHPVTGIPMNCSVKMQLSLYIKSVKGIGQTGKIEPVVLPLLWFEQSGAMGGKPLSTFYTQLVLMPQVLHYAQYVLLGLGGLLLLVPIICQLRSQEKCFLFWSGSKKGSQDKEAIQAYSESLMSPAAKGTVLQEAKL
Statin myotox sup: suppressors of simvastatin-induced myotoxicity in C2C12 myotubes. 330,000 tested, 0.78% active. AID 602340. ATP luminescence, 48 h; scaled: DMSO 0, geranylgeraniol control 100. rescue of ATP level, % at 7.49 µM;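 active means mean ATP rescue above about 67%, or every replicate alone reaching that limit, limit read from the data, passing the limit was not always enough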;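 further: myotubes were challenged with 10 µM simvastatin during compound exposure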
SR-BI DiI-HDL act: activators of SR-BI mediated HDL lipid uptake; CHO ldlA[mSR-BI] cells, DiI-HDL uptake fluorescence, 3 h; 100 = double the neutral-control signal; activation, % at 12.5 µM; 320,000 tested, 0.096% active;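 active means mean replicate activation of at least 60% and every replicate at or above 60%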;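 further: 0% = median plate neutral-control signal and 100% = twice that signal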
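Test system: SR-BI-overexpressing, LDLR-lacking CHO cells. Measured by: DiI fluorescence, bottom read. Medium: Ham's F12 with 0.5% BSA, HEPES 25 mM, pH 7.4. Timing: 3 h uptake period with compound, 37 °C.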
An asterisk follows results filed as active; i = inactive; ? = inconclusive; . = no result shown. Rows were chosen to be rich in hits. Some 1.7% of all compounds tested hit in one or more screens of this group.

SMILES	Vif inh	SR-BI HDL uptake	Statin myotox sup	SR-BI DiI-HDL act
CNC(=O)C[C@H]1CC[C@@H]2[C@H](COC[C@H](O)CN2Cc2ccc(C(F)(F)F)cc2)O1	.	.	-5.1	.
C[C@@H]1CN([C@@H](C)CO)C(=O)c2cc(NS(=O)(=O)c3ccc(Cl)cc3)ccc2O[C@@H]1CN(C)C(=O)Nc1ccccc1	.	.	9.4	.
Cc1ccccc1C(=O)N1CCN(c2ccc(NC(=O)c3ccc([N+](=O)[O-])o3)cc2)CC1	-1.3	-14.8	166.6*	14.8
CC=Cc1ccc2n(c1=O)C[C@H]1[C@H](CO)[C@@H](C(=O)NCCc3ccccc3)N(C(C)=O)[C@@H]21 (mixture of isomers)	.	.	0.2	.
CO[C@H]1CN(C)C(=O)c2ccc(NS(C)(=O)=O)cc2OC[C@@H](C)N(CCC(F)(F)F)C[C@H]1C	.	.	17.8	.
Cc1ccc(CN(C(=O)c2ccco2)C(C(=O)NC2CCCC2)c2cccnc2)cc1 (configuration not stated)	-3.8	6.4	2.5	-6.4
Cn1cnc2nc[nH]c2c1=S	-5.6	-20.1	74.8*	20.1
COC(=O)c1c(-n2c(C)cc(C=O)c2C)sc2c1CCCC2	84.1*	22.4	28.5	-22.4
COc1ccccc1/C=C/C(=O)Nc1cccc(S(=O)(=O)NC2=NCCCCC2)c1	-3.5	72.4*	.	-72.4
O=C(N/N=C/c1cn(-c2cccs2)nc1-c1ccccc1)c1ccccc1O	-7.3	85.9*	.	-85.9
O=S(=O)(N[C@H]1CC[C@@H](CCn2cc(-c3ccccc3F)nn2)O[C@H]1CO)c1ccc(Cl)cc1	.	.	10.4	.
COc1ccc(Cl)cc1NC(=O)C(C)Sc1nncn1C (configuration not stated)	5.5	.	130.5*	.
CCOc1ccc2c(c1)c(C(C)=O)c(C)n2-c1ccccc1	.	73.7*	-14.7	-73.7
c1coc(-c2nc3ccccc3s2)c1	10.6	-14.0	119.5*	14.0
C[C@@H]1CCCCO[C@@H](CN(C)S(=O)(=O)c2ccc(F)cc2)[C@@H](C)CN([C@H](C)CO)C(=O)c2cc(NS(C)(=O)=O)ccc2O1	.	.	-17.7	.
Cc1ccc(N2CC(C(=O)NC3=NCCS3)CC2=O)cc1C (configuration not stated)	5.7	6.1	13.0	-6.1
CCOc1ccc(NC(=O)CN(C)C(=O)c2ccccc2OCc2cccc(C)c2)cc1OCC	-7.5	86.2*	9.9	-86.2
Cc1ccc(-c2[nH][nH]c(=O)c(=O)c2N=Nc2ccccc2)cc1	-0.5	-8.6	211.3*	8.6
C[C@H](CO)N1C[C@H](C)[C@@H](CN(C)S(C)(=O)=O)OCCCC[C@H](C)Oc2ccc(NS(=O)(=O)c3ccc(F)cc3)cc2C1=O	.	.	-7.9	.
S=C(c1ccccc1)N1CCN(c2ccccc2)CC1	6.8	5.7	13.4	-5.7
CC(C)NC(=O)Nc1ccc2c(c1)C(=O)N([C@H](C)CO)C[C@H](C)[C@@H](CN(C)C(=O)C1CCCCC1)OCCCC[C@@H](C)O2	.	.	-3.8	.
Cc1noc(C)c1S(=O)(=O)Nc1ccc2c(c1)CC(=O)N([C@H](C)CO)C[C@H](C)[C@@H](CN(C)C(=O)NC1CCCCC1)O2	.	.	17.2	.
Cn1cc(/C=N/n2cnc3scc(-c4ccc(Cl)cc4)c3c2=O)c2ccccc21	54.1*	67.6	-104.4	-67.6
CC(C)(C)OC(=O)N1CCC(C(=O)N[C@@H](Cc2ccccc2)C(=O)O)CC1	-0.9	-17.7	114.6*	17.7
Cc1ccsc1/C=N/NC(=O)c1nnn(-c2nonc2N)c1CN(C)c1ccccc1	2.5	7.2	-1.4	-7.2
SMILES	Vif inh	SR-BI HDL uptake	Statin myotox sup	SR-BI DiI-HDL act
COc1ccc(C(N)CCc2ccc(C)o2)cc1 (configuration not stated)	7.7	-2.3	136.9*	2.3
Fc1cccc(CN2CCN3CCCC3C2C2CCCCC2)c1 (configuration not stated)	-3.1	.	129.0*	.
O=C(Cc1ccc(-c2ccccc2)cc1)NCc1ccccc1	53.7*	8.7	.	-8.7
CC(C)CNC(=O)C(=O)NC1CCCC1	.	-64.1	23.9	?
COc1ccc(CC(=O)Nc2ccc(/C(C)=N/NC(=O)c3ccc(OC)cc3OC)cc2)cc1	4.1	74.5*	-9.8	-74.5
CC(=O)Nc1ccc2c3c(cccc13)C(=O)N(c1ccccc1)C2=O	0.6	-2.8	.	2.8
CC1CN(C2CCN(S(=O)(=O)c3ccccc3)CC2)CC(C)O1 (configuration not stated)	-0.3	-288.6	2.3	288.7*
C[C@H](NC(=O)[C@H]1[C@H](CO)[C@H]2Cn3c(ccc(C4=CCCC4)c3=O)[C@H]2N1C)c1ccccc1	.	.	1.8	.
Nc1ncnc2c1ncn2[C@@H]1O[C@H](CO)C[C@H]1O	55.6*	-3.9	9.2	3.9
CCCc1cn(CC[C@H]2CC[C@H](NC(=O)C3CCOCC3)[C@@H](CO)O2)nn1	.	.	-5.8	.
CCc1ccc(NC(=O)CSc2nc3n[nH]c(C)c3c(=N)n2-c2cccc(OC)c2)cc1	-1.4	-123.0	5.7	123.0*
CCC(=O)N1CCc2cc(S(=O)(=O)NCCCN3CCN(Cc4ccccc4)CC3)ccc21	6.1	-5.2	156.2*	5.2
COc1ccc(-c2ccc3n(c2=O)C[C@H]2[C@H](CO)[C@@H](C(=O)NC4CCC4)N(S(C)(=O)=O)[C@@H]32)cc1	.	.	-24.9	.
COc1ccc(/C=N/NC(=O)c2ccc(COc3ccccc3Cl)o2)c(OC)c1C	-6.4	75.9*	.	-75.9
C=CCC1S/C(=N/N=C/c2cccs2)NC1=O (configuration not stated)	9.4	10.2	8.7	-10.2
COCCN=C1N[C@@H](c2ccccc2)C(C(=O)OC)=C(C)N1Cc1ccccc1	6.5	-22.6	110.1*	22.6
Cn1c(-c2ccc(F)cc2)cnc1NCc1ccccc1F	-0.4	87.7*	0.9	-87.7
CCN(C(C)=O)c1cccc2ccccc12	4.1	3.2	147.3*	-3.2
O=C(C[C@@H]1C=C[C@H](NC(=O)c2ccccn2)[C@H](CO)O1)NCc1cc(F)cc(F)c1	.	.	3.9	.
COc1ccc(/C=N/NC(=O)c2ccc(COc3ccccc3Cl)o2)cc1	29.6	-2.8	.	2.8
C[C@H]1CN([C@@H](C)CO)S(=O)(=O)c2ccc(-c3ccc(F)cc3)cc2O[C@H]1CN(C)S(C)(=O)=O	.	.	-16.8	.
C[C@H]1CN([C@@H](C)CO)C(=O)c2cccc(NS(=O)(=O)c3cn(C)cn3)c2O[C@@H]1CN(C)C(=O)Nc1ccc2c(c1)OCO2	.	.	1.9	.
CCn1c(-c2ccc(-c3ccccc3)cc2)c[nH]c1=S	0.9	17.1	124.9*	-17.1
CCOC(=O)c1ccc(-c2c(C)cc3oc(=O)cc(-c4ccccc4)c3c2C)cc1	-3.1	73.2*	4.1	-73.2
COc1ccccc1/C=C1\SC(=S)N(CCC(=O)NNC(=O)c2ccccc2O)C1=O	-7.8	124.3*	17.2	.
SMILES	Vif inh	SR-BI HDL uptake	Statin myotox sup	SR-BI DiI-HDL act
CN(C(=O)c1cccc(NC(=O)Cc2ccc(NC(=O)C3CCCN(C(=O)C4CCCC4)C3)cc2)c1)C1CC1 (configuration not stated)	6.3	75.5*	0.3	-75.5
O=C1Cc2ccccc2N1c1ccccc1	.	-25.3	.	25.3
CCCNC(=O)N1C[C@@H]2[C@H](c3ccccc31)[C@H](CO)N2C(=O)c1ccncc1	.	.	-23.1	.
O=C(NN=Cc1ccccc1OC(F)F)c1cccc(S(=O)(=O)N2CCCC2)c1	-1.2	71.9*	8.2	-71.9
COc1ccccc1CC1(C)C(=O)Nc2ccc(S(=O)(=O)NC3CCCCC3)cc21 (configuration not stated)	-5.0	.	3.1	.
Cc1nc(N)sc1-c1nnc(SCC(=O)Nc2ccccc2C(F)(F)F)n1C	1.9	19.4	141.6*	-19.4
